Assay results collected from several papers.
Lines come from different studies, so protocols differ.
Target: Mitogen-activated protein kinase 4 (MAPK4, Homo sapiens, UniProt P31152)

| SMILES | assay | setting | remaining binding [%] |
| --- | --- | --- | --- |
| O=C(c1ccc(Nc2ncc(Cl)c(-c3ccc(Cl)s3)n2)cc1)N1CCC(N2CCCC2)CC1 | binding, competition with immobilised ligand | 1 µM | 0.3 |
| COc1cnc(Nc2cccc(S(N)(=O)=O)c2)nc1N1CCN(c2ccccc2)CC1 | binding, competition with immobilised ligand | 1 µM | 96 |
| CCS(=O)(=O)c1cc2cc(C[C@](O)(CC(C)(C)c3ccc(F)cc3C(N)=O)C(F)(F)F)[nH]c2cn1 | cell-free assay, competition with immobilised ligand | 1 µM | 100 |
| CN(C)c1nccc(-c2cnc3ncccn23)n1 | binding | 1 µM | 98 |
| O=C(c1ccc(Nc2ncc(Cl)c(-c3cc4ccccc4s3)n2)cc1)N1CCC(N2CCCC2)CC1 | binding, competition with immobilised ligand | 1 µM | 20 |
| CCN1CCN(Cc2ccc(C(=O)Nc3ccc(C)c(Oc4ccc5c(c4)CC(=O)N5)c3)cc2C(F)(F)F)CC1 | binding, competition with immobilised ligand | 1 µM | 100 |
| COc1ccnn2ncc(-c3ccnc(N(C)C)n3)c12 | binding | 1 µM | 100 |
| CCOCCn1cc(C(=O)Nc2ccc(-n3nc(-c4cccnc4)cc3C(F)(F)F)cn2)ccc1=O | cell-free assay, competition with immobilised ligand | 1 µM | 100 |
| C[C@H]1CCN(c2nccc(-c3cnn4ncccc34)n2)C1 | binding | 1 µM | 93 |
| O=C(NCCCN1CCOCC1)c1ccc(Nc2ncc(Cl)c(-c3ccc(Cl)s3)n2)cc1 | binding, competition with immobilised ligand | 1 µM | 1.4 |
| Cc1cnn2ncc(-c3ccnc(N(C)C)n3)c2c1 | binding | 1 µM | 94 |
| CS(=O)(=O)N1CCCC(NC(=O)[C@H](CCC2CCCCC2)NC(=O)c2ccc(CNC(=O)c3cnc4ccccn34)cc2)C1 (stereo partly drawn) | cell-free assay, competition with immobilised ligand | 0.1 µM | 100 |
| COc1ncc2cc3ccccc3nc2c1C#N | cell-free assay, competition with immobilised ligand | 5 µM | 100 |
| c1ccc(N2CCN(Cc3nc4ccccc4[nH]3)CC2)nc1 | binding, competition with immobilised ligand | 1 µM | 100 |
| c1cnn2ncc(-c3ccnc(N4CCC45COC5)n3)c2c1 | binding | 1 µM | 83 |
| O=C(NCC1CCOCC1)c1n[nH]cc1NC(=O)c1c(F)cccc1F | binding, competition with immobilised ligand | 1 µM | 99 |
| Nc1ncc2c(n1)-c1c([nH]c3ccc(C#CC4CC4)cc13)CCCC2 | binding, competition with immobilised ligand | 1 µM | 96 |
| O=C(Nc1ccc(Oc2ccc(F)cc2)cc1)N1CCc2ncccc2[C@H]1c1ccc(F)cc1 | cell-free assay, competition with immobilised ligand | 1 µM | 95 |
| N[C@@H]1CCN(c2nccc(-c3cnn4ncccc34)n2)C1 | binding | 1 µM | 100 |
| CC(=O)c1c(NS(C)(=O)=O)c2cc(-c3ccc(Cl)cc3)c(-c3ccc(Cl)cc3Cl)nc2n(C)c1=O | cell-free assay, competition with immobilised ligand | 1 µM | 100 |
| COc1cnc(Nc2cccc(S(N)(=O)=O)c2)nc1N1CCN(c2ccccc2)C(=O)C1 | binding, competition with immobilised ligand | 1 µM | 99 |
